In article PMC10468838 (ACS Omega, 2023):
Values after ≈ are worked out from the molar mass of the structure shown. Like-named read-outs stand apart in the source and are kept apart here. Each block holds one compound with its values, some of them ahead of it.

Key:
A549 lung cancer cells = test: MTT assay, A549 cells; assay type: cell-based; conditions: Homo sapiens, A549, 72 h, read-out: IC50 (μM) A549
Summary of the method: (§1)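 HT29, H1975, A549, MCF-7 and normal colon epithelial CCD841 cells were seeded at 5×10^5 cells/mL and grown 24 h. They were exposed to test compound at 0.5, 1.0, 2.0, 5.0 or 12.5 μM in DMEM for 24 h, then cultured a further 72 h. MTT (5 mg/mL solution) was added for 4 h at 37 °C and the formazan dissolved in DMSO. A490 was read. IC50 is given as mean ± s.d., n = 3.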

[1] = system: MCF-7 breast cancer cells; test: MTT assay, MCF-7 cells; assay type: cell-based; conditions: Homo sapiens, MCF7, 72 h, read-out: IC50 (μM) MCF-7
Summary of the method: as §1

HT29 colon cancer cells = test: MTT assay, HT29 cells; assay type: cell-based, human; conditions: for IC50: read-out: IC50 (μM) HT29
Summary of the method: as §1

[2] = system: H1975 lung adenocarcinoma cells; test: MTT assay, H1975 cells; assay type: cell-based; conditions: Homo sapiens, NCI-H1975, 72 h, read-out: IC50 (μM) H1975
Summary of the method: as §1

[3] = system: human normal colon epithelial cells (CCD841); test: MTT assay, normal CCD841 cells; assay type: cell-based
Summary of the method: as §1

[4] = system: HT29, H1975, A549 and MCF-7 cancer cells; test: MTT assay, summary over the four cancer cell lines; assay type: cell-based, human; conditions: for IC50: Homo sapiens, read-out: IC50 against the four cancer cell lines
Summary of the method: as §1

logP by UV method = assay type: physicochemical
[5] = Water solubility by UV method; assay type: physicochemical; conditions: thermodynamic from solid
Summary of the method: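 For a UV calibration curve, absorbance was measured at five concentrations of each compound in methanol/water (1:1, v/v). Excess solid compound was left standing in water for 2 h, then filtered. Absorbance of the filtrate was read and converted to concentration using the curve, giving water solubility.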

ROS levels in HT29 cells = test: Intracellular ROS detection with DCFH-DA probe; assay type: cell-based, human; conditions: 12 h, CO 5.0 μM, 8h 1.0 or 5.0 μM
Summary of the method: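 HT29 cells (about 1×10^4 per well) were exposed to test compound at 1.0 or 5.0 μM for 12 h, with the parent reference at 5.0 μM. DCFH-DA (10 μM) was added for 30 min. DCF green fluorescence (λex 488 nm, λem 500–550 nm) was imaged by confocal microscopy. Results are mean ± SD of three separate assays.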

MMP of HT29 cells = test: Mitochondrial membrane potential with JC-1 dye; assay type: cell-based, human; conditions: 8h 5 μM
HT29 cells = test: Apoptosis assay, annexin V-FITC/PI flow cytometry; assay type: cell-based, human
Summary of the method: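 HT29 cells were seeded at 2×10^4 cells per well and left overnight. They were treated with test compound at 1.0 or 5.0 μM (parent reference 5.0 μM) for 24 h, then kept another 72 h. Cells were harvested, washed in PBS and stained with annexin V-FITC/PI. Early plus late apoptotic cells were counted by flow cytometry. Results are mean ± SD of three separate assays.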

[6] = system: cleaved-caspase 3 in HT29 cells; test: Western blot, cleaved-caspase 3; assay type: cell-based, human; conditions: 1.0 and 5.0 μM, Western blotting
Summary of the method: (§2)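 HT29 cells were cultured for 4 h in medium containing test compound at 1.0 or 5.0 μM, with the parent reference at 5.0 μM. Lysis was in RIPA buffer with protease and phosphatase inhibitors, 30 min on ice. Protein was quantified by BCA, and equal amounts were run on SDS-PAGE and transferred to PVDF. Band levels were expressed relative to β-actin.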

Bcl-2 in HT29 cells = test: Western blot, Bcl-2; assay type: cell-based, human; conditions: 1.0 and 5.0 μM, Western blotting
H2AX in HT29 cells = test: Western blot, H2AX; assay type: cell-based, human; conditions: Western blotting
Summary of the method: as §2

GPX4 in HT29 cells = test: Western blot, GPX4; assay type: cell-based, human; conditions: 1.0 or 5.0 μM, compared with CO
Summary of the method: as §2

GSH level in HT29 cells = test: GSH level assay; assay type: cell-based, human; conditions: 24 h, 1.0 or 5.0 μM, compared with CO
Summary of the method: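 HT29 cells were exposed for 24 h to test compound at 1.0 or 5.0 μM, with the parent reference at 5.0 μM. Cells were harvested and counted. Glutathione was measured with a QuantiChrome glutathione assay kit. Results are mean ± SD, n = 3.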

[7] = system: malondialdehyde (MDA) in HT29 cells; test: Lipid peroxidation; assay type: cell-based, human; conditions: compared with CO
Summary of the method: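 HT29 cells were pretreated with or without ferrostatin-1 (1.0 μM) for 4 h. They were then exposed to test compound at 1.0 or 5.0 μM, with the parent reference at 5.0 μM. Lipid peroxidation was quantified as malondialdehyde with an MDA assay kit. Results are mean ± SD, n = 3.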

SMILES: NC1CCC(NC(=O)c2cc3c4ccccc4n4c(=O)ccc(n2)c34)CC1 (stereo not drawn) [8j, N-(4-Aminocyclohexyl)-6-oxo-6H-indolo[3,2,1-de][1,5]naphthyridine-2-carboxamide]
IC50 (A549 lung cancer cells): 3.5 ± 0.4 µM
IC50 [1]: 5.9 ± 0.5 µM

SMILES: CN1CCN(C2CCN(c3ccc(NC(=O)c4cc5c6ccccc6n6c(=O)ccc(n4)c56)cc3)CC2)CC1 [8l, N-(4-(4-(4-Methylpiperazin-1-yl)piperidin-1-yl)phenyl)-6-oxo-6H-indolo[3,2,1-de][1,5]naphthyridine-2-carboxamide]
IC50 (HT29 colon cancer cells; Homo sapiens, HT-29, 72 h): > 10 µM
IC50 [2]: > 10 µM
IC50 (A549 lung cancer cells): > 10 µM
IC50 [1]: > 10 µM

SMILES: CN(C)CCCNC(=O)c1cc2c3ccccc3n3c(=O)ccc(n1)c23 [8c, N-(3-(Dimethylamino)propyl)-6-oxo-6H-indolo[3,2,1-de][1,5]naphthyridine-2-carboxamide]
IC50 (HT29 colon cancer cells; Homo sapiens, HT-29, 72 h): 4.1 ± 0.3 µM
IC50 [2]: 7.7 ± 0.8 µM
IC50 (A549 lung cancer cells): 4.8 ± 0.4 µM
IC50 [1]: 4.6 ± 0.5 µM

SMILES: CCN(CC)CCNC(=O)c1cc2c3ccccc3n3c(=O)ccc(n1)c23 [8a, N-(2-(Diethylamino)ethyl)-6-oxo-6H-indolo[3,2,1-de][1,5]naphthyridine-2-carboxamide]
IC50 (HT29 colon cancer cells; Homo sapiens, HT-29, 72 h): 2.2 ± 0.3 µM
IC50 (A549 lung cancer cells): 3.8 ± 0.5 µM
IC50 [1]: 4.7 ± 0.4 µM

SMILES: CCN(CC)CCCC(C)NC(=O)c1cc2c3ccccc3n3c(=O)ccc(n1)c23 (stereo not drawn) [8k, N-(5-(Diethylamino)pentan-2-yl)-6-oxo-6H-indolo[3,2,1-de][1,5]naphthyridine-2-carboxamide]
IC50 (HT29 colon cancer cells; Homo sapiens, HT-29, 72 h): 4.3 ± 0.5 µM
IC50 [2]: 5.5 ± 0.7 µM
IC50 [1]: 3.8 ± 0.3 µM

SMILES: O=c1ccc2nccc3c4ccccc4n1c23 [CO, Canthin-6-one, reference compound]
IC50 (HT29 colon cancer cells; Homo sapiens, HT-29, 72 h): 8.6 ± 0.7 µM
IC50 [2]: 10.7 ± 1.2 µM
IC50 (A549 lung cancer cells): 7.6 ± 0.6 µM
IC50 [1]: 8.9 ± 0.9 µM
IC50 [4]: 7.6 to 10.7 µM
logP (logP by UV method): 1.87
solubility at 2 h [5]: 16.1 ± 1 µg/mL (≈ 73.1 µM)
intracellular ROS level (DCFH-DA fluorescence) (ROS levels in HT29 cells): weak fluorescence signal
percentage of apoptotic cells (early + late) (HT29 cells; 5.0 μM): 22.68%
increase of H2AX expression (H2AX in HT29 cells; 5.0 μM): approximately 1.3 fold

SMILES: O=C(NCCNCCO)c1cc2c3ccccc3n3c(=O)ccc(n1)c23 [8d, N-(2-((2-Hydroxyethyl)amino)ethyl)-6-oxo-6H-indolo[3,2,1-de][1,5] naphthyridine-2-carboxamide]
IC50 (HT29 colon cancer cells; Homo sapiens, HT-29, 72 h): 2.6 ± 0.2 µM
IC50 (A549 lung cancer cells): 4.2 ± 0.3 µM

SMILES: COc1cccc2c1C(=O)c1c(O)c3c(c(O)c1C2=O)C[C@@](O)(C(=O)CO)C[C@@H]3O[C@H]1C[C@H](N)[C@H](O)[C@H](C)O1 [ADM, reference compound]
IC50 (HT29 colon cancer cells; HT29 cells, MTT, incubated for 72 h, mean ± s.d., n = 3): 2.6 ± 0.4 µM

The remaining compounds from weak to strong by IC50 (A549 lung cancer cells), led by results:

IC50 (HT29 colon cancer cells; Homo sapiens, HT-29, 72 h): 2.3 ± 0.3 µM
IC50 [2]: 3 ± 0.4 µM
IC50 (A549 lung cancer cells): 3.4 ± 0.3 µM
IC50 [1]: 4.6 ± 0.5 µM
logP (logP by UV method): 1.38
solubility at 2 h [5]: 60.4 ± 5.4 µg/mL (≈ 168 µM)
SMILES: CN1CCC(NC(=O)c2cc3c4ccccc4n4c(=O)ccc(n2)c34)CC1 [8i, N-(1-Methylpiperidin-4-yl)-6-oxo-6H-indolo[3,2,1-de][1,5]naphthyridine-2-carboxamide]

IC50 (HT29 colon cancer cells; Homo sapiens, HT-29, 72 h): 2.9 ± 0.4 µM
IC50 [2]: 7.5 ± 0.6 µM
IC50 (A549 lung cancer cells): 3.2 ± 0.2 µM
IC50 [1]: 3.8 ± 0.3 µM
SMILES: CN(C)CCNC(=O)c1cc2c3ccccc3n3c(=O)ccc(n1)c23 [8b, N-(2-(Dimethylamino)ethyl)-6-oxo-6H-indolo[3,2,1-de][1,5]naphthyridine-2-carboxamide]

IC50 (A549 lung cancer cells): 2.1 ± 0.3 µM
IC50 [1]: 4.5 ± 0.6 µM
SMILES: O=C(NCCN1CCCC1)c1cc2c3ccccc3n3c(=O)ccc(n1)c23 [8e, 6-Oxo-N-(2-(pyrrolidin-1-yl)ethyl)-6H-indolo[3,2,1-de][1,5]naphthyridine-2-carboxamide]

IC50 (HT29 colon cancer cells; Homo sapiens, HT-29, 72 h): 1.7 ± 0.3 µM
IC50 [2]: 1.6 ± 0.1 µM
IC50 (A549 lung cancer cells): 2 ± 0.1 µM
IC50 [1]: 2.4 ± 0.2 µM
logP (logP by UV method): 2.17
solubility at 2 h [5]: 41.3 ± 4.5 µg/mL (≈ 110 µM)
SMILES: O=C(NCCN1CCCCC1)c1cc2c3ccccc3n3c(=O)ccc(n1)c23 [8f, 6-Oxo-N-(2-(piperidin-1-yl)ethyl)-6H-indolo[3,2,1-de][1,5]naphthyridine-2-carboxamide]

fold lower IC50 than CO against HT29 cells (HT29 colon cancer cells; HT29 cells, vs CO): 8.6 fold
IC50 (HT29 colon cancer cells; Homo sapiens, HT-29, 72 h): 1 ± 0.1 µM
IC50 [2]: 1.9 ± 0.3 µM
IC50 (A549 lung cancer cells): 1.3 ± 0.1 µM
IC50 [1]: 1.7 ± 0.2 µM
IC50 [4]: 1 to 1.9 µM
logP (logP by UV method): 1.19
solubility at 2 h [5]: 70.5 ± 3.6 µg/mL (≈ 181 µM)
SMILES: CN1CCN(CCNC(=O)c2cc3c4ccccc4n4c(=O)ccc(n2)c34)CC1 [8h, N-(2-(4-Methylpiperazin-1-yl)ethyl)-6-oxo-6H-indolo[3,2,1-de][1,5] naphthyridine-2-carboxamide]
IC50 ([3]; Homo sapiens, CCD-841, read-out: IC50 in normal cell line CCD841): 17.1 ± 2.5 µM
fold less cytotoxicity in CCD841 than in HT29 cells ([3]; IC50 CCD841 vs IC50 HT29): 17 fold
fold higher cytotoxicity than CO against the four cancer cells ([4]; vs CO, four cancer cell lines): 5–9 fold
intracellular ROS level (DCFH-DA fluorescence) (ROS levels in HT29 cells): Intense green fluorescence
MMP (JC-1 red/green fluorescence) (MMP of HT29 cells): intracellular red fluorescence almost disappeared
percentage of apoptotic cells (early + late) (HT29 cells; 1.0 μM): 31.55%
percentage of apoptotic cells (early + late) (HT29 cells; 5.0 μM): 45.14%
cleaved-caspase 3 level [6]: remarkably led to cleavage of caspase-3
Bcl-2 expression (Bcl-2 in HT29 cells): reduced the expression of antiapoptotic Bcl-2 protein in a dose-dependent manner
increase of H2AX expression (H2AX in HT29 cells; 1.0 μM): 2.4 fold
increase of H2AX expression (H2AX in HT29 cells; 5.0 μM): 3.2 fold
GPX4 expression (GPX4 in HT29 cells): markedly reduced
GSH level (GSH level in HT29 cells): markedly reduced
level of malondialdehyde (MDA), lipid peroxidation [7]: increased the level of malondialdehyde
